This passage reports inhibition, IC50 and Activity results from ChEMBL document CHEMBL5661979, “Pharmacological inhibition of BMK1 suppresses tumor growth through promyelocytic leukemia protein” (Cancer Cell, 2010).

Active and inactive are the calls of the source. No cut-off for these calls is given here.

For experiment [1], the target named is T1, Calcium/calmodulin-dependent protein kinase type 1D (Homo sapiens, UniProt Q8IU85). Put plainly: Inhibition of CAMK1d in human HeLa cells lysate at 50 uM pre incubated for 15 mins followed by ATP acyl phosphate probe addition and measured after 10 mins by LC-MS/MS analysis relative to control. Format: subcellular. The note with it: time 25.0 min. In short, it runs like this: (§1)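 KiNativ-type profiling in HeLa lysate (5 mg/mL total protein). Lysate preincubated 15 min with inhibitor at 50, 10, 2, 0.8 or 0 μM, then ATP or ADP acylphosphate probe added (5 μM final) for 10 min. Reaction stopped with urea and analysed by targeted MS, using up to four fragment ions per kinase peptide-probe conjugate. % inhibition calculated against untreated lysate. Duplicate reactions.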

Experiment [2] concerns the target Serine/threonine-protein kinase Nek7 (Homo sapiens, UniProt Q8TDX7). The experiment in a line: Inhibition of NEK7 in human HeLa cells lysate pre incubated for 15 mins followed by ADP acyl phosphate probe addition and measured after 10 mins by LC-MS/MS analysis. Format: subcellular.
Experiment [3] deals with MAP/microtubule affinity-regulating kinase 3 (Homo sapiens, UniProt P27448). Put plainly: Inhibition of MARK3 in human HeLa cells lysate at 50 uM pre incubated for 15 mins followed by ATP acyl phosphate probe addition and measured after 10 mins by LC-MS/MS analysis relative to control. Format: subcellular. The note with it: time 25.0 min.
The target of experiment [4] is Serine/threonine-protein kinase PLK1 (Homo sapiens, UniProt P53350). Put plainly: Inhibition of PLK1 K1 site in human HeLa cells lysate pre incubated for 15 mins followed by ATP acyl phosphate probe addition and measured after 10 mins by LC-MS/MS analysis. The class given is subcellular.
Experiment [5] has as its target Transcription intermediary factor 1-beta (Homo sapiens, UniProt Q13263). The experiment in a line: Inhibition of TIF1b in human HeLa cells lysate pre incubated for 15 mins followed by ATP acyl phosphate probe addition and measured after 10 mins by LC-MS/MS analysis. The class given is subcellular.
The test system of a further experiment is Mus musculus. Put plainly: Antiangiogenic activity in C57Bl/6 mouse implanted with matrigel assessed as reduction in bFGF-induced angiogenesis at 50 mg/kg, ip for 6 days by Masson's trichrome staining based assay. The class given is functional, organism-based. The note with it: time 6.0 day. In short, it runs like this: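 Mice were implanted with Matrigel containing 400 ng/mL bFGF. From the next day they received drug or vehicle for 6 days. Plugs were then harvested, sectioned and stained with Masson's trichrome; hemoglobin content of the plugs was also measured. n = 6 mice, 9 slices.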

In experiment [6] the target is T2, Rho-associated protein kinase (Homo sapiens, UniProt O75116+Q13464). The experiment in a line: Inhibition of ROCK1/2 in human HeLa cells lysate at 50 uM pre incubated for 15 mins followed by ATP acyl phosphate probe addition and measured after 10 mins by LC-MS/MS analysis relative to control. Format: subcellular. The note with it: time 25.0 min.
Experiment [7] addresses Ephrin type-B receptor 4 (Homo sapiens) (UniProt P54760). Put plainly: Inhibition of EphB4 in human HeLa cells lysate at 10 uM pre incubated for 15 mins followed by ATP acyl phosphate probe addition and measured after 10 mins by LC-MS/MS analysis relative to control. The class given is subcellular. Conditions: time 25.0 min.
In experiment [8] the target is Ribosomal protein S6 kinase alpha-3 (Homo sapiens, UniProt P51812). Put plainly: Inhibition of RSK2 domain 1 active form in human HeLa cells lysate at 2 uM pre incubated for 15 mins followed by ATP acyl phosphate probe addition and measured after 10 mins by LC-MS/MS analysis relative to control. The class given is subcellular. Conditions: time 25.0 min.
Experiment [9] concerns the target T1, Calcium/calmodulin-dependent protein kinase type 1D. Put plainly: Inhibition of CAMK1d in human HeLa cells lysate at 10 uM pre incubated for 15 mins followed by ATP acyl phosphate probe addition and measured after 10 mins by LC-MS/MS analysis relative to control. Format: subcellular. Conditions: time 25.0 min. In short, it runs like this:
as §1

In experiment [10] the target is Mitogen-activated protein kinase kinase kinase 4 (Homo sapiens, UniProt Q9Y6R4). Put plainly: Inhibition of MAP3K4 in human HeLa cells lysate pre incubated for 15 mins followed by ATP acyl phosphate probe addition and measured after 10 mins by LC-MS/MS analysis. The class given is subcellular.
In experiment [11] the target is Serine/threonine-protein kinase B-raf (Homo sapiens, UniProt P15056). The experiment in a line: Inhibition of BRAF in human HeLa cells lysate pre incubated for 15 mins followed by ADP acyl phosphate probe addition and measured after 10 mins by LC-MS/MS analysis. Format: subcellular. In short, it runs like this: as §1
Experiment [12] has as its target Serine/threonine-protein kinase Nek4 (Homo sapiens, UniProt P51957). The experiment in a line: Inhibition of NEK4 in human HeLa cells lysate pre incubated for 15 mins followed by ATP acyl phosphate probe addition and measured after 10 mins by LC-MS/MS analysis. Format: subcellular.
The target in experiment [13] is Cyclin-dependent kinase 5 (Homo sapiens, UniProt Q00535). The experiment in a line: Inhibition of CDK5 in human HeLa cells lysate pre incubated for 15 mins followed by ATP acyl phosphate probe addition and measured after 10 mins by LC-MS/MS analysis. Format: subcellular. In short, it runs like this:
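KiNativ profiling in HeLa lysate (5 mg/mL total protein). Lysate incubated 15 min with inhibitor at 50, 10, 2, 0.8 or 0 μM. ATP or ADP acylphosphate probe then added (5 μM final) and reacted 10 min. Reaction stopped with urea and analysed by targeted MS, using up to four fragment ions per kinase peptide-probe conjugate. % inhibition taken against untreated lysate. Run in duplicate.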

The target in experiment [14] is Interferon-induced, double-stranded RNA-activated protein kinase (Homo sapiens, UniProt P19525). The experiment in a line: Inhibition of PKR in human HeLa cells lysate at 50 uM pre incubated for 15 mins followed by ATP acyl phosphate probe addition and measured after 10 mins by LC-MS/MS analysis relative to control. Format: subcellular. The note with it: time 25.0 min.

Experiment [15] deals with c-Jun N-terminal kinase, JNK (Homo sapiens, UniProt P45983+P53779+P45984). The experiment in a line: Inhibition of JNK1/JNK2/JNK3 in human HeLa cells lysate at 50 uM pre incubated for 15 mins followed by ATP acyl phosphate probe addition and measured after 10 mins by LC-MS/MS analysis relative to control. The class given is subcellular. The note with it: time 25.0 min.

Experiment [16] deals with T3, Serine/threonine-protein kinase 3 (Homo sapiens) (UniProt Q13188).
T3 sequence (whole entry): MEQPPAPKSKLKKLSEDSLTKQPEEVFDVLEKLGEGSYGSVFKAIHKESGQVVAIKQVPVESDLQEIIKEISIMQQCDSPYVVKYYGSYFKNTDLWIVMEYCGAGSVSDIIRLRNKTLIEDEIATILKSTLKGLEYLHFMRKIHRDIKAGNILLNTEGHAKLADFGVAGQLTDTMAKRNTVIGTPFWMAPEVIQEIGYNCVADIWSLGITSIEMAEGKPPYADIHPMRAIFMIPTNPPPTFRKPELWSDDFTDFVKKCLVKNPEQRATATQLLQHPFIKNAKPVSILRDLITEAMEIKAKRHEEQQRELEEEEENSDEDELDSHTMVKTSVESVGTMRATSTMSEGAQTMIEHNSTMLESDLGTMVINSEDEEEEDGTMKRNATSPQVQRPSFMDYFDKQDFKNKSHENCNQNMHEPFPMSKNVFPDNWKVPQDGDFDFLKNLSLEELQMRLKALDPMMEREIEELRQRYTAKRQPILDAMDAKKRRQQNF
The experiment in a line: Inhibition of MST2 in human HeLa cells lysate at 50 uM pre incubated for 15 mins followed by ADP acyl phosphate probe addition and measured after 10 mins by LC-MS/MS analysis relative to control. Format: subcellular. The note with it: time 25.0 min.

In experiment [17] the target is T2, Rho-associated protein kinase. The experiment in a line: Inhibition of ROCK1/2 in human HeLa cells lysate at 2 uM pre incubated for 15 mins followed by ATP acyl phosphate probe addition and measured after 10 mins by LC-MS/MS analysis relative to control. Format: subcellular. Conditions: time 25.0 min.

T2 sequence (O75116 whole entry, looked up): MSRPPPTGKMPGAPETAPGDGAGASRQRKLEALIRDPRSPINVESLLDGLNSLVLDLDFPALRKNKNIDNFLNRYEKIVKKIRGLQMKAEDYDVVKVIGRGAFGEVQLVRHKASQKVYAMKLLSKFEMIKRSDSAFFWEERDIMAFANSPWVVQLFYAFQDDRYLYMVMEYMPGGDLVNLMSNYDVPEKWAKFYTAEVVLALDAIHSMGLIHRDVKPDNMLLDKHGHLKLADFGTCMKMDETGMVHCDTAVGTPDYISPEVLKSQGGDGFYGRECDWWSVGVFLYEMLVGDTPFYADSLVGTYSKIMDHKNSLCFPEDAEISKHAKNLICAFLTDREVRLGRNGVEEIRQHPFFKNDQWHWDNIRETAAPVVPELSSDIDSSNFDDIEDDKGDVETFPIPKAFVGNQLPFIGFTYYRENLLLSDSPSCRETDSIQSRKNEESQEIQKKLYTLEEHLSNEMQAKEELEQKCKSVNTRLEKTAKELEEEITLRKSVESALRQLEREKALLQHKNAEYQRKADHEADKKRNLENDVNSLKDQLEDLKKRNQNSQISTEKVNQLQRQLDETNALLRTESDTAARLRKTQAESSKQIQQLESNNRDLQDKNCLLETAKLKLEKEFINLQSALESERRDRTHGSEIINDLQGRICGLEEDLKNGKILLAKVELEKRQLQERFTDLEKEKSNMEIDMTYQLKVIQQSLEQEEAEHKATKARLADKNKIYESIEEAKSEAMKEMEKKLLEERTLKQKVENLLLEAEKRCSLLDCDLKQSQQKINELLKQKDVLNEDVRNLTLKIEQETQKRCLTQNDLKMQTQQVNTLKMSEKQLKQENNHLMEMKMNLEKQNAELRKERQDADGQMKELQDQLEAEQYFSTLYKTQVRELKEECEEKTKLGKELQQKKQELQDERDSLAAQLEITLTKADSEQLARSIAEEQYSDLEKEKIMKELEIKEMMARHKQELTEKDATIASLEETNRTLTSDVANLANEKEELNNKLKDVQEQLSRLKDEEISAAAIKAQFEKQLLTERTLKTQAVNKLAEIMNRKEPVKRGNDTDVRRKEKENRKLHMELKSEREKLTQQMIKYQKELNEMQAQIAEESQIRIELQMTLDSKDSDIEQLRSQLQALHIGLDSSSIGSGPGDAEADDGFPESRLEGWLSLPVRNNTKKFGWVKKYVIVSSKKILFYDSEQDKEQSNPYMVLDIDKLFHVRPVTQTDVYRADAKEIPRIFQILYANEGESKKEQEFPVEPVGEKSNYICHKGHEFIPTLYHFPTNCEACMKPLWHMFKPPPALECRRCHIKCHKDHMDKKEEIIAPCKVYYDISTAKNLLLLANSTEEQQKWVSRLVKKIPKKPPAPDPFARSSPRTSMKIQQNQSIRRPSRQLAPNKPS
T2 sequence (Q13464 whole entry, looked up): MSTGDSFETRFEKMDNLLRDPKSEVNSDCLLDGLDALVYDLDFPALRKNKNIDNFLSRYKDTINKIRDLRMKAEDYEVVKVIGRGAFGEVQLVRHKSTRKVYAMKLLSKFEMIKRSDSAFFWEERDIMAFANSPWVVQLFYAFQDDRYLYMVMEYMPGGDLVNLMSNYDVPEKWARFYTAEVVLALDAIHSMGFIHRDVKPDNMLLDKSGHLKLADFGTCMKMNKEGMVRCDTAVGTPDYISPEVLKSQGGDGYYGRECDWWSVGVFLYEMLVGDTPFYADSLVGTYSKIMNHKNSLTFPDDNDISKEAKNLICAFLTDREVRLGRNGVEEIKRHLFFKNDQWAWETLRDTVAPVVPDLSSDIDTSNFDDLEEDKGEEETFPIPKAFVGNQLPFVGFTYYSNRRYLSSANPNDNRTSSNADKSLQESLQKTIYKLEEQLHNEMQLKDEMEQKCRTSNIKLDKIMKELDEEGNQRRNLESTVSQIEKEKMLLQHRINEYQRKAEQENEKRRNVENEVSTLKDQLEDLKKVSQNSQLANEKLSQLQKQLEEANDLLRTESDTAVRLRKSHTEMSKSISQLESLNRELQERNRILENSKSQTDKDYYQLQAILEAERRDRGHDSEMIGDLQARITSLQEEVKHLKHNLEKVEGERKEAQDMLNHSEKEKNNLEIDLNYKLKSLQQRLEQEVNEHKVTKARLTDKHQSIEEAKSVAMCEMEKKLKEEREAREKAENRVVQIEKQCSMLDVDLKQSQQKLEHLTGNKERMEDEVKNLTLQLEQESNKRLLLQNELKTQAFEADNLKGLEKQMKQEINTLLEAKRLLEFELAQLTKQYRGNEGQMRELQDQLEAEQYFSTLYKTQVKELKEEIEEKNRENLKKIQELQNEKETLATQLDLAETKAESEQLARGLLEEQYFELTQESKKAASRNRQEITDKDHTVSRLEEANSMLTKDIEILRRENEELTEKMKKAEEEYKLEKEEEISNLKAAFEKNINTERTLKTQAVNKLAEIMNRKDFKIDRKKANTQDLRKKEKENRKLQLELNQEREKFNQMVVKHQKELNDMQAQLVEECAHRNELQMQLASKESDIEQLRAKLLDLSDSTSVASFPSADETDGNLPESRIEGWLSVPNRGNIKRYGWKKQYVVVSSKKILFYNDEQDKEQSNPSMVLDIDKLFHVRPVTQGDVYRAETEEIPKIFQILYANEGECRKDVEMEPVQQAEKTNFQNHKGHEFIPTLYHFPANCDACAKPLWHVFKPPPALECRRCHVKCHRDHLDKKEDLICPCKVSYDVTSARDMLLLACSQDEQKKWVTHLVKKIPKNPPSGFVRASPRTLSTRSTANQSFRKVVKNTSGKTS
T1 sequence (Q8IU85 whole entry, looked up, the tested form may be a part): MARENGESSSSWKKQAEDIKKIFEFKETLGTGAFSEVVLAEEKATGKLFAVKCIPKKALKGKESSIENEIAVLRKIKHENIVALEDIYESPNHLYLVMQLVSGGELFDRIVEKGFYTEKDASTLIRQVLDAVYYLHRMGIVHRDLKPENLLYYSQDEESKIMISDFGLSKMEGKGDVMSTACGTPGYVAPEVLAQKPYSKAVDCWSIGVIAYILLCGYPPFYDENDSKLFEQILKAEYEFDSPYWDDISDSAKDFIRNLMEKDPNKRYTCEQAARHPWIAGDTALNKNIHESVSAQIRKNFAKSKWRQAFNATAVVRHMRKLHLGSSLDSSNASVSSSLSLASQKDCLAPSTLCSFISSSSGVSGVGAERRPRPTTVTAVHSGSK
MAP/microtubule affinity-regulating kinase 3, sequence (P27448 whole entry, looked up): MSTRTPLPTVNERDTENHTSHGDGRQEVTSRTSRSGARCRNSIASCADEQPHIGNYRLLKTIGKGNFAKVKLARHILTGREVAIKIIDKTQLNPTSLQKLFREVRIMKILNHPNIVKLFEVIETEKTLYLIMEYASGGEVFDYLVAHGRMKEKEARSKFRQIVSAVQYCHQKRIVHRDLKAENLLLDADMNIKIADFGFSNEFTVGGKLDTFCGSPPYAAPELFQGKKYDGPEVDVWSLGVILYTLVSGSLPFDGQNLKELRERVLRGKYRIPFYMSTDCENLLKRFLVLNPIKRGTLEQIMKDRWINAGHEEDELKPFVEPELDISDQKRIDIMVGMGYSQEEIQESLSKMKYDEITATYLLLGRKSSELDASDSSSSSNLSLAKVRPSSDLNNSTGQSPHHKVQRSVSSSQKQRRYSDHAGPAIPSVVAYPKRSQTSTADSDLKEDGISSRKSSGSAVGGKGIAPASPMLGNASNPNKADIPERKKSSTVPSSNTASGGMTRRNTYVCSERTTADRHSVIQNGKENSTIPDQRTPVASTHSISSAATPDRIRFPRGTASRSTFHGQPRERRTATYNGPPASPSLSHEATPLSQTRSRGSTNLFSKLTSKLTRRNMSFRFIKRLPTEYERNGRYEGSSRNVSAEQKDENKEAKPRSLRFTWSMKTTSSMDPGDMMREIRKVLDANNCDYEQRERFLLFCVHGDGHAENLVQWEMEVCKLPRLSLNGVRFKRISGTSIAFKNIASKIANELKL
Serine/threonine-protein kinase Nek4, sequence (P51957 whole entry): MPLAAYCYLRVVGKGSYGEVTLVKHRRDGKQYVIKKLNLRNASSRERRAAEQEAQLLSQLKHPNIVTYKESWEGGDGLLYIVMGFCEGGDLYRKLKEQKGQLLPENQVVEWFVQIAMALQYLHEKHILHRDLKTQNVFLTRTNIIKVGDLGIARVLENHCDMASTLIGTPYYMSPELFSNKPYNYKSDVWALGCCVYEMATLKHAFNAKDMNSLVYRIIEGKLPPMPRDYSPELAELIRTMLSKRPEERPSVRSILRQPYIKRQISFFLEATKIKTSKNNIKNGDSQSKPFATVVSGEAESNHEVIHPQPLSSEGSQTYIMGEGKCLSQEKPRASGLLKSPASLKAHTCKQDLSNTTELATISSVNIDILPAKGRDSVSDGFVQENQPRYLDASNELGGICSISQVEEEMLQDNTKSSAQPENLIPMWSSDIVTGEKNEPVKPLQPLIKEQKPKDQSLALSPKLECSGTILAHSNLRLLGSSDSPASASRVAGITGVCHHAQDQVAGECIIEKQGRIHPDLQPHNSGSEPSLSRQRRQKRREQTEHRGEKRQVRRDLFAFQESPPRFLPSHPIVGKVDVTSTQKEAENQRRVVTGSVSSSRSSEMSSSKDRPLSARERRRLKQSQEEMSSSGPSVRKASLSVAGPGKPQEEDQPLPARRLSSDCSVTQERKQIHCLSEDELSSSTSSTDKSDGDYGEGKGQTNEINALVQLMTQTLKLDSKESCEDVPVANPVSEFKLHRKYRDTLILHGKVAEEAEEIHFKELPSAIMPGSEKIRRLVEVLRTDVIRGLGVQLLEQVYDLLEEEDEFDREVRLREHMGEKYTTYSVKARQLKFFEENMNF
Cyclin-dependent kinase 5, sequence (Q00535 whole entry, the tested form may be a part): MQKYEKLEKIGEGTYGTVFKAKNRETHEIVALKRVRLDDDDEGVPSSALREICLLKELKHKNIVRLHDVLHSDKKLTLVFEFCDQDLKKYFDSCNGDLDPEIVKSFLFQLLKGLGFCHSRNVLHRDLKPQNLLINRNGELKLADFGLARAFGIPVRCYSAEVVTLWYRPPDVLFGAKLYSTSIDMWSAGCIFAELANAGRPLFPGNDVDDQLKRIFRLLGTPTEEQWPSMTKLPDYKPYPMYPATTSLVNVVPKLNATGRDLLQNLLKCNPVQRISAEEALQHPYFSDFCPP

With `CCOc1cc(N2CCC(O)CC2)ccc1Nc1ncc2c(n1)N(C)c1ccccc1C(=O)N2C`, the inhibition (in general, the drop in the measured response relative to a control, in per cent) in experiment [1] is -3.1%; in experiment [3], 6.2%; in [6] it was -3%; in [7], -7.1%; in [8] it was 8.2%; in experiment [9] it was -7.6%. Further, the inhibition is -8.3% in [14], -0.6% in [15], 7.2% in [16] and 0.1% in experiment [17]. For the same compound, the IC50 in [2], in experiment [4], in experiment [5], in experiment [10], in [11] and in experiment [12] was > 50 µM throughout. Also, the IC50 – broadly, the concentration needed to halve the response being measured – in experiment [13] is > 50 µM. Further, the result in the experiment with Mus musculus was Active.
